Experimental data: article PMC4954844 (European Journal of Drug Metabolism and Pharmacokinetics, 2015)
Read-outs that look alike come from different tables or passages of the source.

Columns and labels:
[1] = format: in vivo, male Crl:CD-1 mice
In short: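 Male Crl:CD-1 mice (8–10 weeks, bred in-house) were fasted overnight with water and dosed at 50 mg/kg into the tail vein. 3–4 per time point were exsanguinated up to 60 min. Serum was clotted at room temperature, then spun. Brain, muscle, kidneys, liver, gut and lungs were homogenized 1:4 w/v in 0.1 M PBS. Samples were stored at −80 °C.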

[2] = ref Nicklasson et al. [2002], cited from earlier work
[3] = Urinary excretion of unchanged LSF in mice; format: in vivo; conditions: 50 mg/kg i.v., within 4 h, unpublished data
In short: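 Three mice received 50 mg/kg intravenously and were housed in metabolic cages. All urine was collected at 2 and 4 h post-dose with volumes recorded. Unchanged drug was quantified by the chiral HPLC-UV method after validation for murine urine, expressed as percent of dose excreted within 4 h.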

[4] = PBPK simulation and clearance scaling of LSF to a 70-kg human subject
[5] = Human pharmacokinetic study of LSF; format: in vivo; conditions: plasma, iv, 3 mg/kg
[6] = test system: human liver microsomes (CYP1A2 and a non-cytochrome P450 enzyme); conditions: biphasic, ref Lee and Slattery [1997]; cited from earlier work
[7] = mice, ref Wyska et al. [2007], cited from earlier work
[8] = test system: human liver microsomes (CYP3A4, CYP2A6); conditions: biphasic, cited from earlier work
[9] = ref Bursten et al. [1998], cited from earlier work
[10] = mice, final PBPK model estimate
[11] = CYP2A6, ref Shin and Slattery [1998]
[12] = CYP3A4, ref Shin and Slattery [1998]

C[C@@H](O)CCCCn1c(=O)c2c(ncn2C)n(C)c1=O [LSF, (−)-R-1-(5-hydroxyhexyl)-3,7-dimethylxanthine]
Kp ([1]; male, Crl:CD-1, mouse, brain/serum, iv, 50 mg/kg): 0.345
Kp ([1]; male, Crl:CD-1, mouse, gut/serum, iv, 50 mg/kg): 0.892
clearance ([1]; male, Crl:CD-1, mouse, intravenous, 50 mg/kg): 5.43 mL/min
concentration at 60 min ([1]; male, Crl:CD-1, mouse, iv, 50 mg/kg): < 1000 ng/mL
Kp ([1]; male, Crl:CD-1, mouse, kidneys/serum, iv, 50 mg/kg): 0.777
Kp ([1]; male, Crl:CD-1, mouse, liver/serum, iv, 50 mg/kg): 0.859
Kp ([1]; male, Crl:CD-1, mouse, lungs/serum, iv, 50 mg/kg): 0.758
Kp ([1]; male, Crl:CD-1, mouse, muscle/serum, iv, 50 mg/kg): 0.64
clearance ([1]; male, Crl:CD-1, mouse, serum, iv, 50 mg/kg): 1.44 mL/min
K M (LSF concentration at 50 % of the maximum rate of metabolism) [1, 10]: 1.777 µg/mL
V max (maximum rate of metabolism) [1, 10]: 9.644 µg/min
fraction unbound (fu) in human plasma ([2]; human plasma): 0.54
blood to plasma LSF concentration ratio (CB/Cp) ([2]; human): 0.77
mean percentage of LSF dose excreted unchanged with urine [3]: 0.71 ± 0.13%
in vivo whole liver intrinsic clearance ([4]; calculated from human liver microsome Vmax/KM data and Eq. 11): 1,545.24 ml/min
plasma hepatic clearance ([4]; calculated from the in vivo intrinsic clearance (Eq. 12)): 477.54 mL/min
clearance [5]: 1280 mL/min
K M, formation of pentoxifylline from LSF, second (high K M) enzyme [6]: 158 µM
V max, formation of pentoxifylline from LSF, second (high K M) enzyme [6]: 0.928 nmol/min/mg
first-order absorption rate constant (ka) ([7]; oral administration): 0.024 min⁻¹
fraction of the dose absorbed following oral administration (F) ([7]; oral administration): 0.16
bioavailability ([7]; oral): 16%
K M, lisofylline diol formation, high K M enzyme [8, 11]: 4.23 mM
V max, lisofylline diol formation, high K M enzyme [8, 11]: 0.429 nmol/min/mg of protein
K M, lisofylline diol formation, low K M enzyme [8, 12]: 0.0230 mM
V max, lisofylline diol formation, low K M enzyme [8, 12]: 0.0565 nmol/min/mg of protein
maximum concentration (C max), observed ([9]; human subjects, oral 6 mg/kg): 226 ± 99.10 ng/mL
time to C max, observed ([9]; human subjects, oral 6 mg/kg): 0.53 ± 0.26 h
bioavailability ([9]; humans, oral): 5.9%
